Columns and labels:
Type in all cases: cell-based
NFAT = experiment: GFP-NFAT translocation in RBL-2H3 cells; details: 10 μM, thapsigargin 1 μM then 2 mM Ca2+ re-addition
Procedure, shortened: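 RBL-2H3 cells electroporated with GFP-NFAT (20 μg DNA, 300 V, 275 μF) 12–18 h beforehand, on coverslips. In nominally Ca2+-free buffer, stores depleted with 1 μM thapsigargin for 5 min, then 2 mM CaCl2 added. Test compound at 10 μM in all buffers. Basal taken before depletion. Cells fixed in paraformaldehyde with DAPI-stained nuclei. Nuclear/cytosolic GFP intensity ratio measured; ≥18 cells per condition.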

TRPC3 [1] = biological target: T1, TRPC3 (Homo sapiens, UniProt Q13507); experiment: Patch-clamp of TRPC3 currents in HEK293 cells transiently expressing TRPC3
T1 sequence (Q13507 74-921 limits assumed): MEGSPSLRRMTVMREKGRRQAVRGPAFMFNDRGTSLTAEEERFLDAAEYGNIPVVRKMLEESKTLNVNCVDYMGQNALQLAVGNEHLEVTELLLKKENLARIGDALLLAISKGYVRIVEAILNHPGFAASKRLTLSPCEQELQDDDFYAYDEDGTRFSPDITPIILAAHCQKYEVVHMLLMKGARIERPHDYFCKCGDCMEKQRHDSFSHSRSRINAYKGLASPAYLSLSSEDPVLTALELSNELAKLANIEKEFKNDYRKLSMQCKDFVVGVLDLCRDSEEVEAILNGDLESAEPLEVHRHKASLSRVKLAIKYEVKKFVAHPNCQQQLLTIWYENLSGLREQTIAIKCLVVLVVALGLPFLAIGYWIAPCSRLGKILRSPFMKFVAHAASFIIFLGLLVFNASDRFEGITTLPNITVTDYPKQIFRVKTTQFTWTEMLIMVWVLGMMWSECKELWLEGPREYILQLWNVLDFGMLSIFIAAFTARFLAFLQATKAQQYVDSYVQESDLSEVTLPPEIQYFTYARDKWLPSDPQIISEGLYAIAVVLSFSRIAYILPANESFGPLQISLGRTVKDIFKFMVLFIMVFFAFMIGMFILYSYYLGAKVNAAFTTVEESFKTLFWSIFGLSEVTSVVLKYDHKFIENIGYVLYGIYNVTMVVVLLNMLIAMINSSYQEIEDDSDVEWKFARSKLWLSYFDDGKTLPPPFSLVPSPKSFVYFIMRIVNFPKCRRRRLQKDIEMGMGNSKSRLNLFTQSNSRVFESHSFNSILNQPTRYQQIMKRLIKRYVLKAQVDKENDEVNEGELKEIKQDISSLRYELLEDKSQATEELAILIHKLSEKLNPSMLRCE

TRPC3 [2] = biological target: T1, TRPC3; details: TRPC3 ROCE vs RBL-2H3 SOCE
TRPC4beta = biological target: T2, TRPC4beta (Homo sapiens, UniProt Q9UBN4); experiment: Fura-2 Ca2+ entry in HEK293 cells overexpressing TRPC4beta-YFP
T2 sequence (Q9UBN4 1-893 isoform Q9UBN4-2): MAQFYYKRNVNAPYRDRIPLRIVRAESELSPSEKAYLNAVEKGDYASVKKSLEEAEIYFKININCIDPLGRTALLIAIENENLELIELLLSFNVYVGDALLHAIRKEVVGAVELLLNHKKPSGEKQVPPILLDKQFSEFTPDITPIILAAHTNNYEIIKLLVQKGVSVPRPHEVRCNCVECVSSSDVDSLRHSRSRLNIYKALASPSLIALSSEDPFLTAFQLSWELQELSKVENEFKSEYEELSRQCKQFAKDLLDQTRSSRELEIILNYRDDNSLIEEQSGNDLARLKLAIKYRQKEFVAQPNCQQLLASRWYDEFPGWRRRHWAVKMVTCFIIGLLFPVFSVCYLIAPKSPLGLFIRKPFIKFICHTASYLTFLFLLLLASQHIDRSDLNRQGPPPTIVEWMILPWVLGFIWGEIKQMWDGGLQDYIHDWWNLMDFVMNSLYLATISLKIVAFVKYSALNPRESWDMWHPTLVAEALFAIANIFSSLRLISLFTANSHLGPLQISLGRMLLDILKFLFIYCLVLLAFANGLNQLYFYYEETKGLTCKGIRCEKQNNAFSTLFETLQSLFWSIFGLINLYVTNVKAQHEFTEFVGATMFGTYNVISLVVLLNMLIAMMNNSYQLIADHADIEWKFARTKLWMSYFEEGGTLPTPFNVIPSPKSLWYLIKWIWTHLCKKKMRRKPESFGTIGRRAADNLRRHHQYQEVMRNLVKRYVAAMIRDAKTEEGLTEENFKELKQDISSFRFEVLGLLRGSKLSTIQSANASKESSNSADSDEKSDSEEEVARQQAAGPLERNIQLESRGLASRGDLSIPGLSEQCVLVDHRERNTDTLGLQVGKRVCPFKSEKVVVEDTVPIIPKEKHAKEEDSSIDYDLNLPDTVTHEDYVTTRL

RBL-2H3 cells = experiment: Degranulation assay; details: ionomycin 0.4 μM
Procedure, shortened: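 RBL-2H3 cells grown to confluency, washed in RBL-2H3 buffer with 2 mM CaCl2, all incubations at 37°C. Test compound (3 or 10 μM) for 15 min, then ionomycin 0.4 μM final for 30 min. Stopped with 0.4 M glycine (pH 10.7), A405 read. Untreated and 2% triton-lysed cells served as basal/maximal references. n = 3 passages.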

SMILES | Effect on NFAT translocation (NFAT) | Effect on TRPC3 Ca2+ entry-mediating conductance (TRPC3 [1]; 3 μM pre-incubation, carbachol) | Effect on OAG-induced TRPC3 membrane currents (TRPC3 [1]; 3 μM, OAG 100 μM) | Selectivity for TRPC3-ROCE as compared with the SOCE model, orders of magnitude (TRPC3 [2]) | Selectivity for TRPC3-ROCE as compared with the SOCE model (TRPC3 [2]; ratio of IC50 values) | IC50 (TRPC4beta) | Effect on ionomycin-initiated degranulation (RBL-2H3 cells; 3 μM) | Effect on ionomycin-initiated degranulation (RBL-2H3 cells; 10 μM) | TRPC3 currents remaining (TRPC3 [1]; 3 μM, percent of control)
Cc1ccc(S(=O)(=O)Nc2ccc(-n3nc(C(F)(F)F)cc3C(F)(F)F)cc2)cc1 [Pyr10, N-(4-(3,5-bis(trifluoromethyl)-1H-pyrazole-1-yl)phenyl)-4-methylbenzenesulfonamide] | failed to suppress NFAT activation significantly | eliminated TRPC3 currents | potently blocks DAG-mediated TRPC3 membrane currents | 1.25 OM | 18 fold | > 10 µM |  |  | 
O=C(Nc1ccc(-n2nc(C(F)(F)F)cc2C(F)(F)F)cc1)c1ccncc1F [Pyr6, N-(4-(3,5-bis(trifluoromethyl)-1H-pyrazole-1-yl)phenyl)-3-fluoroisonicotinamide] | clearly inhibited NFAT translocation |  |  |  |  | > 10 µM | substantially reduced degranulation | suppressed responses down to basal levels | 52%

— article PMC3525873 (British Journal of Pharmacology, 2012)
